Reference: PMC4254850 (Clinical cancer research : an official journal of the …, 2014)
“Also recorded” adds a separate entry of the source.

Tests used:
[1] = Phase I dose escalation: MTD, DLTs and toxicities; assay type: in vivo, human
How it was run: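 Open-label, four-centre, 3+3 escalation in metastatic solid-tumour patients. Test compound taken orally from 2 mg, QD (2–96 mg) then BID (48–72 mg), in continuous 4-week cycles after a single-dose run-in with 5–7 day washout. Toxicities graded by CTCAE v4.03. DLTs assessed over run-in plus first cycle. MTD: highest level with ≤1 of 6 patients showing DLT. Descriptive statistics.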

[2] = tested on: AKT phosphorylation (pAKT) in platelet-rich plasma (PRP); assay: AKT phosphorylation in platelet-rich plasma; assay type: in vivo, human
How it was run: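 Oral single-dose run-in (Cycle 0, Day 1): citrated blood taken pre-dose and at 1, 2, 6, 24, 48 and 72 h, plus pre-dose on Cycle 1, Day 15. Spun 200 × g, 4°C, 15 min; PRP stabilised with phosphatase inhibitor, lysed with PMSF-containing buffer, snap-frozen. Phospho- and total AKT by quantitative electrochemiluminescent assay with recombinant active AKT standard curve per plate and spiked QC samples. p-AKT/total AKT expressed as % change from pre-treatment.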

[3] = tested on: class III PI3K; details: cited from earlier work

Question: Which results are given for `CS(=O)(=O)N1CCc2c(-c3cnc(N)nc3)nc(N3CCOCC3)nc21` [CH5132799]?
Answer: Treatment-related dry skin, number of patients ([1]; 2 mg QD (n=3), grade 1-2): 1; Treatment-related fatigue, number of patients ([1]; 2 mg QD (n=3), grade 1-2): 2; Treatment-related nausea, number of patients ([1]; 2 mg QD (n=3), grade 1-2): 1; Treatment-related nausea, number of patients ([1]; 4 mg QD (n=3), grade 1-2): 1; Treatment-related rash, number of patients ([1]; 4 mg QD (n=3), grade 1-2): 1; Treatment-related fatigue, number of patients ([1]; 8 mg QD (n=3), grade 1-2): 1; Treatment-related rash, number of patients ([1]; 8 mg QD (n=3), grade 1-2): 1; Treatment-related stomatitis, number of patients ([1]; 8 mg QD (n=3), grade 1-2): 1; Treatment-related anemia, number of patients ([1]; 8 mg QD (n=3), grade 3-4): 1; Treatment-related decreased appetite, number of patients ([1]; 16 mg QD (n=3), grade 1-2): 1; Treatment-related fatigue, number of patients ([1]; 16 mg QD (n=3), grade 1-2): 1; Treatment-related nausea, number of patients ([1]; 16 mg QD (n=3), grade 1-2): 2; Treatment-related decreased appetite, number of patients ([1]; 32 mg QD (n=4), grade 1-2): 2; Treatment-related fatigue, number of patients ([1]; 32 mg QD (n=4), grade 1-2): 1; Treatment-related nausea, number of patients ([1]; 32 mg QD (n=4), grade 1-2): 1; Patients with DLT (grade 3 LFT/transaminase elevation) ([1]; 48 mg BID): one of seven; Treatment-related abdominal pain, number of patients ([1]; 48 mg BID (n=7), grade 1-2): 1; Treatment-related diarrhea, number of patients ([1]; 48 mg BID (n=7), grade 1-2): 4; Treatment-related dry skin, number of patients ([1]; 48 mg BID (n=7), grade 1-2): 2; Treatment-related fatigue, number of patients ([1]; 48 mg BID (n=7), grade 1-2): 1; Treatment-related rash, number of patients ([1]; 48 mg BID (n=7), grade 1-2): 1; Treatment-related stomatitis, number of patients ([1]; 48 mg BID (n=7), grade 1-2): 3; Treatment-related anemia, number of patients ([1]; 48 mg BID (n=7), grade 3-4): 1; Treatment-related hyperglycemia, number of patients ([1]; 48 mg BID (n=7), grade 3-4): 1; Grade ≥3 gastrointestinal AEs ([1]; 48 mg BID cohort): No grade ≥3 gastrointestinal AEs; Patients with DLTs ([1]; 56 mg BID): Two of five; Treatment-related abdominal pain, number of patients ([1]; 56 mg BID (n=5), grade 1-2): 1; Treatment-related anemia, number of patients ([1]; 56 mg BID (n=5), grade 1-2): 1; Treatment-related decreased appetite, number of patients ([1]; 56 mg BID (n=5), grade 1-2): 2; Treatment-related diarrhea, number of patients ([1]; 56 mg BID (n=5), grade 1-2): 2; Treatment-related fatigue, number of patients ([1]; 56 mg BID (n=5), grade 1-2): 3; Treatment-related nausea, number of patients ([1]; 56 mg BID (n=5), grade 1-2): 3; Treatment-related rash, number of patients ([1]; 56 mg BID (n=5), grade 1-2): 3; Treatment-related stomatitis, number of patients ([1]; 56 mg BID (n=5), grade 1-2): 4; Treatment-related vomiting, number of patients ([1]; 56 mg BID (n=5), grade 1-2): 3; Treatment-related diarrhea, number of patients ([1]; 56 mg BID (n=5), grade 3-4): 2; Treatment-related hyperglycemia, number of patients ([1]; 56 mg BID (n=5), grade 3-4): 2; Treatment-related stomatitis, number of patients ([1]; 56 mg BID (n=5), grade 3-4): 1; Treatment-related abdominal pain, number of patients ([1]; 56 mg QD (n=3), grade 1-2): 1; Treatment-related diarrhea, number of patients ([1]; 56 mg QD (n=3), grade 1-2): 2; Treatment-related dry skin, number of patients ([1]; 56 mg QD (n=3), grade 1-2): 1; Treatment-related nausea, number of patients ([1]; 56 mg QD (n=3), grade 1-2): 1; Treatment-related rash, number of patients ([1]; 56 mg QD (n=3), grade 1-2): 1; Patients with DLTs ([1]; 72 mg BID): two of three; Treatment-related anemia, number of patients ([1]; 72 mg BID (n=3), grade 1-2): 1; Treatment-related decreased appetite, number of patients ([1]; 72 mg BID (n=3), grade 1-2): 2; Treatment-related diarrhea, number of patients ([1]; 72 mg BID (n=3), grade 1-2): 2; Treatment-related fatigue, number of patients ([1]; 72 mg BID (n=3), grade 1-2): 1; Treatment-related nausea, number of patients ([1]; 72 mg BID (n=3), grade 1-2): 1; Treatment-related stomatitis, number of patients ([1]; 72 mg BID (n=3), grade 1-2): 1; Treatment-related vomiting, number of patients ([1]; 72 mg BID (n=3), grade 1-2): 1; Treatment-related abdominal pain, number of patients ([1]; 72 mg BID (n=3), grade 3-4): 1; Treatment-related fatigue, number of patients ([1]; 72 mg BID (n=3), grade 3-4): 1; Treatment-related hyperglycemia, number of patients ([1]; 72 mg BID (n=3), grade 3-4): 1; Treatment-related anemia, number of patients ([1]; 96 mg QD (n=4), grade 1-2): 1; Treatment-related decreased appetite, number of patients ([1]; 96 mg QD (n=4), grade 1-2): 1; Treatment-related diarrhea, number of patients ([1]; 96 mg QD (n=4), grade 1-2): 3; Treatment-related dry skin, number of patients ([1]; 96 mg QD (n=4), grade 1-2): 2; Treatment-related fatigue, number of patients ([1]; 96 mg QD (n=4), grade 1-2): 1; Treatment-related nausea, number of patients ([1]; 96 mg QD (n=4), grade 1-2): 2; Treatment-related rash, number of patients ([1]; 96 mg QD (n=4), grade 1-2): 2; Treatment-related stomatitis, number of patients ([1]; 96 mg QD (n=4), grade 1-2): 2; Treatment-related vomiting, number of patients ([1]; 96 mg QD (n=4), grade 1-2): 2; Treatment-related diarrhea, number of patients ([1]; 96 mg QD (n=4), grade 3-4): 2; Patients with Grade ≥3 hyperglycemia ([1]; BID dosing schedule): Five; Maximum tolerated dose (MTD) ([1]; BID schedule, oral, 28-day cycles, patients with solid tumors): 48 mg; Recommended phase 2 dose (RP2D) ([1]; BID, oral): 48 mg; DLT ([1]; Cohort 7b, 48 mg BID, N=7, Cycle 1 Day 8): grade 3 elevated LFT at Cycle 1 Day 8; DLT ([1]; Cohort 8, 72 mg BID, N=3, Cycle 1): grade 3 cerebral encephalopathy; also recorded: grade 3 Fatigue; DLT ([1]; Cohort 9, 56 mg BID, N=5): grade 3 Diarrhea and stomatitis; DLTs ([1]; QD schedule): No DLTs; Maximum tolerated dose (MTD) ([1]; QD schedule, 2-96 mg, oral): not reached at 96 mg; Reversibility of DLTs ([1]; all DLTs): reversible; Grade 4 diarrhea ([1]; all dose levels): no grade 4 diarrhea reported; Patients with grade 3 diarrhea ([1]; all dose levels): Four; Treatment-related abdominal pain, number (%) of patients ([1]; all dose levels, Total (n=38)): 4 (11%); Treatment-related anemia, number (%) of patients ([1]; all dose levels, Total (n=38)): 5 (13%); Treatment-related decreased appetite, number (%) of patients ([1]; all dose levels, Total (n=38)): 8 (21%); Treatment-related diarrhea, number (%) of patients ([1]; all dose levels, Total (n=38)): 13 (34%); Treatment-related dry skin, number (%) of patients ([1]; all dose levels, Total (n=38)): 6 (16%); Treatment-related fatigue, number (%) of patients ([1]; all dose levels, Total (n=38)): 11 (29%); Treatment-related hyperglycemia, number (%) of patients ([1]; all dose levels, Total (n=38)): 5 (13%); Treatment-related nausea, number (%) of patients ([1]; all dose levels, Total (n=38)): 12 (32%); Treatment-related rash, number (%) of patients ([1]; all dose levels, Total (n=38)): 9 (24%); Treatment-related stomatitis, number (%) of patients ([1]; all dose levels, Total (n=38)): 11 (29%); Treatment-related vomiting, number (%) of patients ([1]; all dose levels, Total (n=38)): 6 (16%); Patients with DLTs ([1]; all evaluable patients, run-in period and first cycle): five of 38; Diabetic ketoacidosis ([1]; all patients): No episodes of diabetic ketoacidosis; Drug-related deaths ([1]; all patients): No drug-related deaths; Grade of most drug-related adverse events ([1]; all patients): grade 1/2; Patients with drug-related diarrhea ([1]; all patients): 34%; Patients with drug-related nausea ([1]; all patients): 32%; Patients with fatigue (most common AEs) ([1]; all patients): 29%; Patients with nausea (most common AEs) ([1]; all patients): 32%; Patients with rash (most common AEs) ([1]; all patients): 24%; Maximal inhibition of p-AKT in PRP compared to baseline ([2]; achieved at dose levels of 32 mg): approximately 50%; Duration of target engagement (reduction in phosphorylation of AKT in PRP) ([2]; after single dose): less than 24 hours; Dose levels at which p-AKT was consistently reduced in PRP ([2]; p-AKT Ser473): 8 to 96 mg; Dose with significant inhibition of PI3K signalling (reduction of AKT phosphorylation) in PRP ([2]; single dose, 2 hrs post-dose): ≥ 32 mg; Inhibitory activity against class III PI3K [3]: no inhibitory activity
